Assay results from ChEMBL document CHEMBL1240426, “Synthesis and biological evaluation of novel hybrid chalcone derivatives as vasorelaxant agents” (Eur J Med Chem, 2010).

Key:
Aorta [1] = assay: Vasodilatory activity in Sprague-Dawley rat aortic rings with endothelium assessed as inhibition of phenylephrine-induced vasoconstriction; type: functional, tissue-based
Procedure, shortened: (§1)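 Endothelium-intact aortic rings from male Sprague-Dawley rats (4–6 months, ~250 g) were equilibrated for ≥1 h and then contracted isometrically with phenylephrine. Once tone stabilized (~20 min), compound was added cumulatively at 15–20 min intervals until relaxation reached steady state, with vehicle-only tissues run in parallel. Emax was taken as % of the PE contraction, and EC50 came from nonlinear regression of the concentration-response curve.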

Aorta [2] = assay: Vasodilatory activity in Sprague-Dawley rat aortic rings with endothelium assessed as inhibition of phenylephrine-induced vasoconstriction relative to phenylephrine; type: functional; procedure, shortened: as §1

| Structure (SMILES) | EC50 (Aorta [1]) [µM] | Activity (Aorta [1]) | Emax (Aorta [2]) [%] |
| --- | --- | --- | --- |
| Cc1c(COc2cc(O)cc(O)c2C(=O)/C=C/c2ccc3c(c2)OCO3)no[n+]1[O-] | 12.1 | Dose-dependent effect | 95.7 |
| COC(=O)C1=C(C)NC(C)=C(C(=O)OCCOc2cc(O)ccc2C(=O)/C=C/c2ccc3c(c2)OCO3)C1c1cccc([N+](=O)[O-])c1 (configuration not stated) | 9.7 | Dose-dependent effect | 103 |
| Cc1no[n+]([O-])c1COc1cc(O)cc(O)c1C(=O)/C=C/c1ccc2c(c1)OCO2 | 8.9 | Dose-dependent effect | 100 |
| O=C(/C=C/c1ccc2c(c1)OCO2)c1c(O)cc(O)cc1OCCO[N+](=O)[O-] | 13.4 | Dose-dependent effect | 103 |
| COC(=O)C1=C(C)NC(C)=C(C(=O)OCCOc2cc(O)cc(O)c2C(=O)/C=C/c2cccc(Br)c2)C1c1cccc([N+](=O)[O-])c1 (configuration not stated) | 6.4 | Dose-dependent effect | 102 |
| O=C(/C=C/c1ccc2c(c1)OCO2)c1c(OCCO[N+](=O)[O-])cc(OCCO[N+](=O)[O-])cc1OCCO[N+](=O)[O-] | 8.4 | Dose-dependent effect | 104 |

Further lines, with some results ahead:

| EC50 (Aorta [1]) [µM] | Structure (SMILES) | Activity (Aorta [1]) | Emax (Aorta [2]) [%] |
| --- | --- | --- | --- |
| 9.3 | COC(=O)C1=C(C)NC(C)=C(C(=O)OCCOc2cc(O)cc(O)c2C(=O)/C=C/c2ccc3c(c2)OCO3)C1c1cccc([N+](=O)[O-])c1 (configuration not stated) | Dose-dependent effect | 98.6 |
| 9.4 | Cc1c(COc2cc(O)c(C(=O)/C=C/c3ccc4c(c3)OCO4)c(OCCO[N+](=O)[O-])c2)no[n+]1[O-] | Dose-dependent effect | 96 |
| 2.9 | COC(=O)C1=C(C)NC(C)=C(C(=O)OCCOc2cc(O)cc(O)c2C(=O)/C=C/c2ccc(O)cc2)C1c1cccc([N+](=O)[O-])c1 (configuration not stated) | Dose-dependent effect | 104 |
